In the EternaBench riboswitch data:

Tested on: MS2 coat protein
Assay: apparent Kd, MS2 coat protein; higher = weaker binding; RNA-MaP array; FMN 200 µM where present
Summary of the method: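 Each design was made on Illumina sequencing-chip clusters by stalled E. coli RNA polymerase and titrated with SNAP-549-labelled MS2 coat protein from 0.7 or 1.5 nM, doubling to 3 µM, in the absence and then the presence of constant ligand. The buffer was 100 mM Tris-HCl pH 7.5, 80 mM KCl, 4 mM MgCl2, BSA, DTT, yeast tRNA and Tween-20. The apparent Kd is the median of filtered per-cluster fits of binding curves, with green signal normalised to red-channel RNA signal and control-cluster median Fmax.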

[1] = designed as: OFF switch for flavin mononucleotide, no ligand
[2] = ligand present: flavin mononucleotide, designed as: OFF switch for flavin mononucleotide
[3] = designed as: ON switch for flavin mononucleotide, no ligand
[4] = ligand present: flavin mononucleotide, designed as: ON switch for flavin mononucleotide

Sequence	apparent Kd [1]	apparent Kd [2]	apparent Kd [3]	apparent Kd [4]
UUCCUGUCAGGAUAUGACUAGAUGCACGAAAGUGUGUUUACUUAGAAGGGACAUGAGGAUCACCCAUGUAGUCC	35.9 nM	33.3 nM	–	–
GGAUGACAAAGUCAUCCAAUUCGAACAUGAGGAUCACCCAUGUAGGAUAUGCUACUCAAAGAGUAGCAGAAGGACAUGUGCCUU	31.7 nM	173 nM	–	–
UUGGACGUCGUAUGAUAUGUAGGAUAUUCCUACAUGAGGAUCACCCAUGUUGACAUGGAAGAAGGACAGAAGGACGAUGUCCAU	–	–	192 nM	6.74 nM
GGGUUACAUGAGGAUCACCCAUGUGAGGAUAUGAUACUAUGUACUUCGGUACAUAGUAUCAGAAGGCACAUAAA	124 nM	122 nM	–	–
UAUUCAUACGAAGGAUAUGGUUACAUGAGGAUCACCCAUGUAUGUAUAUUGAUCUAGUUAUUUAACCAGAAGGUCGGGUGUAAA	57.3 nM	91.3 nM	–	–
CUUCUGUGAGGAUAUGUUAGCUCCCAGCAAGUCGCUGAGAGACAGAAGGCACAUGAGGAUCACCCAUGUGGGCG	35.1 nM	177 nM	–	–
CGCUGUCACGCAGGAUAUGCAUUGGAUUCCAAUGCAGAAGGGCGAUUACAUGAGGAUCACCCAUGUGCUGACAGUGAAGAAGAG	–	–	1300 nM	65.9 nM
UUAAUUAAUUAAUUCGUCAAUUACAUGAGGAUCACCCAUGUAUAGGAUAUGCAGUGGAAUACACUGCAGAAGGAUACAAAGACG	18.3 nM	21.4 nM	–	–
UAUUCUAGAUAGGAUAUACUUUAUUUUUUUUUCGUAGAAGGAUCUACAUGAGGAUCACCCAUGUUAACAGCAGU	55.5 nM	50.8 nM	–	–
UCACGGGACUGAGGAUAUACAUGAAUUAUUUUUGUAGAAGGCAGAAUGUUAGAUUAUUCACUAUACAUGAGGAUCACCCAUGUU	25.3 nM	18.2 nM	–	–
AAAUAAAGGACUAAGGAUAUAUCGCAUGACACAUGAGGAUCACCCAUGUGGUAACACAGAGGGUGAUAGAAGGUAGUCCACAAACA	–	–	404 nM	75.8 nM
GUGAACGGAGGAUAUAUAUGGGCAGCAUACGCUGCAGCUUCACAUGAGGAUCACCCAUGUAGAAGGCUGUACAC	7.64 nM	23.9 nM	–	–
AUCUUGAGAGGAUAUACAUGAGGAUCACCCAUGUUGCUAACACCAUGCGCUCAUUUACGUAGAAGGCUCAUCCG	21.1 nM	40.4 nM	–	–
GUAUGGAGUACAGGAUAUGUAAGUUUUAAGUGUAUUGGUUAUUACUUAACAACAGAAGGGUAUUACAUGAGGAUCACCCAUGUA	–	–	13.4 nM	11 nM
GUGCUCGUGUAAGGAUAUGCAGCCGUUUCGGCUGCAGAAGGUACUAUAAUACAUGAGGAUCACCCAUGUCUCUAUAGUUUGGUG	–	–	27.4 nM	33.1 nM
UUUGUUUUGGUAGGAUAUACUUUUAAUUUCUCUUUCCUUACAUGAGGAUCACCCAUGUUUACAUUGUAGAAGGACCACUUUGUU	21.8 nM	19.2 nM	–	–
UUAAUUAAUUAAUUGCAGAAUUACAUGAGGAUCACCCAUGUAUAGGAUAUCGUCAGGAAUACUGACGAGAAGGAUACAAACUGC	17.9 nM	20.7 nM	–	–
AUCAGCUCGUCAGGAUAUACGUAACUGCGUCAGCAGUGUGGUAAGAUCACAUGAGGAUCACCCAUGUAGAAGGGACGAGCUGAU	–	529 nM	–	–
CAGCCCUGAGGAUAUCCACCCUCGUACAUGAGGAUCACCCAUGUCUCCCUCUGGGCUUUCGGAGAAGGCAGGUAUC	69 nM	58.5 nM	–	–
GCCUACUGGCGAGGAUAUUCUGUGCGGUUCCGGCUCGUGUCUGUUACAUGAGGAUCACCCAUGUGGGAGAAGGUGUCUGUGGCC	7.53 nM	7.41 nM	–	–
ACGUUUUUUGAGGAUAUGCGACGUUUUUUCGUCGUAGAAGGCGAUACAUGAGGAUCACCCAUGUUUAUGGGCAU	126 nM	174 nM	–	–

Sequence	apparent Kd [1]	apparent Kd [2]	apparent Kd [3]	apparent Kd [4]
UGUCAUUUACAGAAGGGUAGUUGGGUUAUACAUGAGGAUCACCCAUGUUAUACAGGAUAUGUGUAAAGUUAUUAUUAAAGUACA	30.1 nM	36 nM	–	–
UAGGACUACGUAGGAUAUGUAGUAGAUUACUACAUGAGGAUCACCCAUGUAAGCAUGUUAUUAGGACAGAAGGACGUGGUAAAU	–	–	30.4 nM	11.1 nM
UACAGACAUGAGGAUCACCCAUGUGAGGAUAUCCAUAACGAUAUUACAAGUAUGACAGGGAGAAGGCACAGCAA	41.3 nM	52 nM	–	–
CAAUUGGCACAGAAGGGUGACAUGAGGAUCACCCAUGUAGCGUGGCUCUCAGGAGGAGCCACGCCACAGGAUAUGUGCGGGCAC	–	–	33.2 nM	63.2 nM
GCCAUCGCAUGAGGAUAUGCUCGGGUUUCCCGAGCAGAAGGCAUGCCAUAAGACAUGAGGAUCACCCAUGUAGUUAAGAUGGCA	–	–	5.36 nM	5.4 nM
GCGGUACAUGAGGAUCACCCAUGUCAGGAUAUCCGCUGUUUGUCGAUUGGCGGGCGGUGGAGAAGGGACCUCGC	80.4 nM	81.6 nM	–	–
UGUUGUAUUACAGGAUAUCUAUGUUUUUUAUUUAGAGAAGGGUAUUCACAUGAGGAUCACCCAUGUAUAUACGAGGAAGUUGUG	–	–	49 nM	49 nM
GCACGACAUGUAGGAUAUCGAGCGCCGGGCGCUCGAGAAGGACAUGAGGAUCACCCAUGUAUUCUGAGUGACCGAGGUCGUGCA	53.9 nM	557 nM	–	–
GAGCUCAAUGAGAAGGGUUACAUGAGGAUCACCCAUGUCGACCUUGGCGUAACAGGAUAUCAUCGGGCUCAGUGCGUUGACCCA	24.9 nM	108 nM	–	–
GUCAGCUCGUGAGGAUAUACAACUCUGCUUCGGCAGUGUAUUAAGAUCACAUGAGGAUCACCCAUGUAGAAGGCACGAGCUGAU	11.5 nM	178 nM	–	–
GUUAAGGUAGGAUAUACGAUAAGAUAGGGUAGAUAUAUAACACAUGAGGAUCACCCAUGUAGAAGGACCAAUUG	38.3 nM	105 nM	–	–
AAUUGGCUCGCGCAGGAUAUGGAUCAUUCCACAUGAGGAUCACCCAUGUUAAGGAGCCUUUGCAUCCAGAAGGGUGCUGGUCUUU	–	–	41.2 nM	14.6 nM
GAGUGGUAAAGAGGAUAUGCAUUGUUAUUAAAUGCAGAAGGUUUUAACAUGAGGAUCACCCAUGUAGGACUAUUCCUGUGUUUC	–	–	14.8 nM	12.2 nM
GGUCCACAUGAGGAUCACCCAUGUCAGGAUAUACACGGCACAAUAAUAAGUGCCACCCGUAGAAGGGACGCUGG	14.8 nM	37.6 nM	–	–
AGGUAAGAGUUAAUUGUGACGGUGAGAAGGCAAAAGGUUGUGAUUAACAUGAGGAUCACCCAUGUUGAGGAUAUCACCACCUUC	6.95 nM	8.81 nM	–	–
UGUCCAUAGCAGAAGGACAUAAAUUUCCAUGAAAACAUGAGGAUCACCCAUGUAGGAUAUGCUAUGGACUAAGAGCGAAAGCUC	5.21 nM	10.3 nM	–	–
CAUAACGGCUGAGGAUAUUGAAUGUGCGUGGACAUGAGGAUCACCCAUGUUCAAGAAGGCAGCAAUUUACUUGGGUCUACCCGC	40.9 nM	309 nM	–	–
AUUACAUGAGGAUCACCCAUGUACAGAACGUUUCAUUACAGUGAGGAUAUACGAAAUGUAAAAGCGUAGAAGGCACUGGGUACA	–	–	29.5 nM	22.2 nM
GCGGAGAUACAGAAGGGAUAAGCCCUGGGCUAAUCAGGAUAUGUACGACGCAUCGUACAUGAGGAUCACCCAUGUAGCCGCUUG	–	–	483 nM	85.6 nM
AUUUGACAUGAGGAUCACCCAUGUGAGGAUAUCGUUAUUUACUUUGUUUAUAGUAUCUCGAGAAGGCACAUUUG	63.3 nM	220 nM	–	–
AGUAGUUCAGGAUAUGAUGUAUGUUACAUGAGGAUCACCCAUGUAGGUCCUUGAAUUGUAUCAGAAGGGAAUAUCU	258 nM	281 nM	–	–
